# Experimental data: ChEMBL document CHEMBL1921722, “In vitro and in vivo evaluation of select kahalalide F analogs with antitumor and antifungal activities” (Bioorg Med Chem, 2011)
# Calls of active or inactive are those of the source.
# What was measured:
# OVCAR-8 [1] = test: Cytotoxicity against human OVCAR8 cells assessed as cell growth at 8 nM by sulforhodamine B assay relative to control; format: functional; conditions: read-out: Activity
# A549 [2] = test: Cytotoxicity against human A549 cells assessed as cell growth at 80 uM by sulforhodamine B assay relative to control; format: functional; conditions: read-out: Activity
# Method in brief: (§1)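 Run at NCI in the DTP 60-cell-line human tumor panel by standard procedure. Compounds were first screened at a single concentration, then tested at five tenfold-spaced concentrations. GI50 is the concentration reducing treated-cell growth to half that of untreated controls; TGI is the concentration completely halting growth.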
# HCT-116 [3] = test: Cytotoxicity against human HCT116 cells assessed as cell growth at 80 nM by sulforhodamine B assay relative to control; format: functional; conditions: read-out: Activity
# NCI-H226 [4] = test: Cytotoxicity against human NCI-H226 cells by sulforhodamine B assay; format: functional
# Method in brief: (§2)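 NCI Developmental Therapeutics Program 60-cell-line human tumor panel screen, run at NCI. A single-concentration pre-screen was followed by a five-concentration dose-response in 10-fold steps. GI50 is the concentration that reduces growth of treated cells to half that of untreated control cells. TGI is the concentration that completely halts growth.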
# Malme-3M [5] = test: Cytotoxicity against human MALME-3M cells assessed as cell growth at 800 nM by sulforhodamine B assay relative to control; format: functional; conditions: read-out: Activity
# M14 = test: Cytotoxicity against human M14 cells by sulforhodamine B assay; format: functional; method in brief: as §2
# SR = test: Cytotoxicity against human SR cells assessed as cell growth at 8 nM by sulforhodamine B assay relative to control; format: functional; conditions: read-out: Activity
# IGROV-1 = test: Cytotoxicity against human IGROV1 cells assessed as cell growth at 8 nM by sulforhodamine B assay relative to control; format: functional; conditions: read-out: Activity
# SF-268 = test: Cytotoxicity against human SF268 cells assessed as cell growth at 80 nM by sulforhodamine B assay relative to control; format: functional; conditions: read-out: Activity
# NCI-H226 [6] = test: Cytotoxicity against human NCI-H226 cells assessed as cell growth at 8 nM by sulforhodamine B assay relative to control; format: functional; conditions: read-out: Activity
# OVCAR-3 [7] = test: Cytotoxicity against human OVCAR3 cells by sulforhodamine B assay; format: functional; method in brief: as §2
# COLO 205 = test: Antitumor activity against human COLO205 cells xenografted in mouse assessed as tumor cell killing at 4.7 mg/kg, ip qd for 4 days by MTT assay; format: functional, organism-based; set-up: dose 4.7 mg/kg
# Method in brief: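 Hollow-fiber assay in mice. Tumor lines were grown in RPMI-1640 with 10% FBS and 2 mM glutamine. Cells at 2 × 10^6 cells/ml were loaded into 1 mm PVDF fibers (500,000 Da cutoff), heat-sealed at 2 cm and held 24–48 h at 37 °C, 5% CO2 before implantation. Compound was given IP. Fibers were collected the day after the fourth treatment for MTT (OD 540 nm, group means). A ≥50% cut in percent net growth versus vehicle counted as positive.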
# DU-145 = test: Cytotoxicity against human DU145 cells assessed as cell growth at 8 nM by sulforhodamine B assay relative to control; format: functional; conditions: read-out: Activity; method in brief: as §1
# NCI-H226 [8] = test: Cytotoxicity against human NCI-H226 cells assessed as cell growth at 80 nM by sulforhodamine B assay relative to control; format: functional; conditions: read-out: Activity
# NCI-H460 = test: Cytotoxicity against human NCI-H460 cells assessed as cell growth at 80 nM by sulforhodamine B assay relative to control; format: functional; conditions: read-out: Activity
# SW-620 [9] = test: Cytotoxicity against human SW620 cells assessed as cell growth at 8 nM by sulforhodamine B assay relative to control; format: functional; conditions: read-out: Activity
# NCI-H322M [10] = test: Cytotoxicity against human NCI-H322M cells assessed as cell growth at 80 uM by sulforhodamine B assay relative to control; format: functional; conditions: read-out: Activity
# KM12 = test: Cytotoxicity against human KM12 cells by sulforhodamine B assay; format: functional; method in brief: as §2
# HCT-116 [11] = test: Cytotoxicity against human HCT116 cells assessed as cell growth at 8 nM by sulforhodamine B assay relative to control; format: functional; conditions: read-out: Activity
# HCT-15 [12] = test: Cytotoxicity against human HCT15 cells assessed as cell growth at 80 nM by sulforhodamine B assay relative to control; format: functional; conditions: read-out: Activity
# SK-MEL-2 = test: Cytotoxicity against human SK-MEL-2 cells assessed as cell growth at 80 uM by sulforhodamine B assay relative to control; format: functional; conditions: read-out: Activity
# MDA-MB-231 [13] = test: Cytotoxicity against human MDA-MB-231 cells assessed as cell growth at 8 nM by sulforhodamine B assay relative to control; format: functional; conditions: read-out: Activity
# A498 = test: Cytotoxicity against human A498 cells assessed as cell growth at 80 nM by sulforhodamine B assay relative to control; format: functional; conditions: read-out: Activity; method in brief: as §1
# 786-0 = test: Cytotoxicity against human 786-0 cells assessed as cell growth at 8 nM by sulforhodamine B assay relative to control; format: functional; conditions: read-out: Activity; method in brief: as §1
# HCC 2998 = test: Cytotoxicity against human HCC2998 cells assessed as cell growth at 80 nM by sulforhodamine B assay relative to control; format: functional; conditions: read-out: Activity
# MDA-MB-435 = test: Cytotoxicity against human MDA-MB-435 cells by sulforhodamine B assay; format: functional; method in brief: as §2
# SW-620 [14] = test: Cytotoxicity against human SW620 cells assessed as cell growth at 800 nM by sulforhodamine B assay relative to control; format: functional; conditions: read-out: Activity
# Hs-578T = test: Cytotoxicity against human Hs578T cells by sulforhodamine B assay; format: functional; method in brief: as §2
# NCI-H322M [15] = test: Cytotoxicity against human NCI-H322M cells assessed as cell growth at 8 nM by sulforhodamine B assay relative to control; format: functional; conditions: read-out: Activity
# HCT-15 [16] = test: Cytotoxicity against human HCT15 cells assessed as cell growth at 8 nM by sulforhodamine B assay relative to control; format: functional; conditions: read-out: Activity
# Pseudomonas aeruginosa = test: Antimicrobial activity against Pseudomonas aeruginosa ATCC 27853 by CLSI method; format: functional, organism-based
# OVCAR-8 [17] = test: Cytotoxicity against human OVCAR8 cells assessed as cell growth at 80 uM by sulforhodamine B assay relative to control; format: functional; conditions: read-out: Activity
# LOX IMVI = test: Cytotoxicity against human LOXIMVI cells assessed as cell growth at 80 uM by sulforhodamine B assay relative to control; format: functional; conditions: read-out: Activity
# NCI/ADR-RES = test: Cytotoxicity against human NCI/ADR-RES cells assessed as cell growth at 80 nM by sulforhodamine B assay relative to control; format: functional; conditions: read-out: Activity
# Malme-3M [18] = test: Cytotoxicity against human MALME-3M cells assessed as cell growth at 80 uM by sulforhodamine B assay relative to control; format: functional; conditions: read-out: Activity
# OVCAR-3 [19] = test: Cytotoxicity against human OVCAR3 cells assessed as cell growth at 80 uM by sulforhodamine B assay relative to control; format: functional; conditions: read-out: Activity
# U-251 = test: Cytotoxicity against human U251 cells assessed as cell growth at 8 nM by sulforhodamine B assay relative to control; format: functional; conditions: read-out: Activity
# MDA-MB-231 [20] = test: Cytotoxicity against human MDA-MB-231 cells assessed as cell growth at 8 uM by sulforhodamine B assay relative to control; format: functional; conditions: read-out: Activity
# A549 [21] = test: Cytotoxicity against human A549 cells by sulforhodamine B assay; format: functional; method in brief: as §1
structure (smiles),measurement,setting,value
C/C=C1\NC(=O)[C@H](Cc2ccccc2)NC(=O)[C@@H](C(C)C)NC(=O)[C@@H]([C@@H](C)CC)NC(=O)[C@H](NC(=O)[C@H](NC(=O)[C@H](CCCNCc2ccc(N3CCOCC3)cc2)NC(=O)[C@H]2CCCN2C(=O)[C@H](NC(=O)[C@@H](NC(=O)[C@@H](NC(=O)[C@H](NC(=O)CCCC(C)C)C(C)C)[C@@H](C)O)C(C)C)C(C)C)[C@@H](C)CC)[C@@H](C)OC(=O)[C@H](C(C)C)NC1=O,growth at 0.008 µM,OVCAR-8 [1],99%
same,growth at 80 µM,A549 [2],4%
same,growth at 0.08 µM,HCT-116 [3],100%
same,GI50,NCI-H226 [4],1660 nM
same,TGI,NCI-H226 [4]; read-out: pTGI (converted),3390 nM
same,growth at 0.8 µM,Malme-3M [5],117%
same,GI50,M14,1410 nM
same,LC50,M14,4680 nM
same,TGI,M14; read-out: pTGI (converted),2570 nM
same,growth at 0.008 µM,SR,103%
same,growth at 0.008 µM,IGROV-1,104%
same,growth at 0.08 µM,SF-268,103%
same,growth at 0.008 µM,NCI-H226 [6],94%
same,GI50,OVCAR-3 [7],617 nM
same,TGI,OVCAR-3 [7]; read-out: pTGI (converted),1860 nM
same,Activity,COLO 205,inactive
same,growth at 0.008 µM,DU-145,99%
same,growth at 0.08 µM,NCI-H226 [8],107%
same,growth at 0.08 µM,NCI-H460,103%
same,growth at 0.008 µM,SW-620 [9],104%
same,growth at 80 µM,NCI-H322M [10],-18%
same,LC50,KM12,> 75900 nM
same,GI50,KM12; read-out: GI50,201 nM
same,GI50,KM12; read-out: pGI50 (converted),200 nM
same,growth at 0.008 µM,HCT-116 [11],102%
same,growth at 0.08 µM,HCT-15 [12],107%
same,growth at 80 µM,SK-MEL-2,-32%
same,growth at 0.008 µM,MDA-MB-231 [13],95%
same,growth at 0.08 µM,A498,110%
same,growth at 0.008 µM,786-0,103%
same,growth at 0.08 µM,HCC 2998,98%
same,GI50,MDA-MB-435,1290 nM
same,TGI,MDA-MB-435; read-out: pTGI (converted),2450 nM
same,growth at 0.8 µM,SW-620 [14],75%
same,LC50,Hs-578T,> 75900 nM
same,GI50,Hs-578T; read-out: GI50,453 nM
same,TGI,Hs-578T; read-out: TGI,444 nM
same,GI50,Hs-578T; read-out: pGI50 (converted),457 nM
same,TGI,Hs-578T; read-out: pTGI (converted),2040 nM
same,growth at 0.008 µM,NCI-H322M [15],109%
same,growth at 0.008 µM,HCT-15 [16],98%
same,Activity,Pseudomonas aeruginosa,inactive
same,growth at 80 µM,OVCAR-8 [17],28%
same,growth at 80 µM,LOX IMVI,-59%
same,growth at 0.08 µM,NCI/ADR-RES,82%
same,growth at 80 µM,Malme-3M [18],-23%
same,growth at 80 µM,OVCAR-3 [19],-50%
same,growth at 0.008 µM,U-251,94%
same,growth at 8 µM,MDA-MB-231 [20],20%
same,GI50,A549 [21]; read-out: GI50,175 nM
same,GI50,A549 [21]; read-out: pGI50 (converted),174 nM
